Reference: paper PMC9064899 (The FEBS journal, 2021)
Changes are numbered by the printed parent chain.

Legend:
[1] = test system: UBIAD1-deficient FIXgla-PC/HEK293 reporter cells; assay: VKD carboxylation of FIXgla-PC supported by K vitamins in UBIAD1-knockout cells; type: cell-based, human; details: UBIAD1-deficient (knockout) FIXgla-PC/HEK293 cells
In short: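 Ubiad1-knockout FIXgla-PC/HEK293 reporter cells were cultured for 24 h with increasing concentrations of vitamin K1, MK-4, vitamin K3, or menaquinones with 1–4 or 7 isoprene units. K vitamin stocks were made in polyethoxylated castor oil. Carboxylated FIXgla-PC was determined by ELISA, and half-maximal stimulation concentration (EC50) came from curve fitting. Mean ± SD.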

UBIAD1 R54A = target: T1, UBIAD1 R54A (Homo sapiens, UniProt Q9Y5Z9, R54A); assay: Cell-based UBIAD1 functional assay
T1 sequence (Q9Y5Z9 1-338 R54A): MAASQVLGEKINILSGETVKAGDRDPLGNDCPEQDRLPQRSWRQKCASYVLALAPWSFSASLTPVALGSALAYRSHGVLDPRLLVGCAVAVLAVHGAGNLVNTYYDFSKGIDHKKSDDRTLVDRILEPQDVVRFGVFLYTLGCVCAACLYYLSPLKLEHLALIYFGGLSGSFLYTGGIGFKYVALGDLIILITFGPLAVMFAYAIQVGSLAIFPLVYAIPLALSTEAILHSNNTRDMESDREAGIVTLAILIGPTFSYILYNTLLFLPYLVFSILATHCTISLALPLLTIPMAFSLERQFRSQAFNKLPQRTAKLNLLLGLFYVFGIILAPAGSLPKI
In short: (§1)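 Wild-type or mutant human UBIAD1 in pCI-neo was transiently transfected into Ubiad1-knockout FIXgla-PC/HEK293 cells (DMEM/F12, 10% FBS). […] After 24 h, carboxylated FIXgla-PC in the medium was measured by ELISA. Activity was normalized to wild type (100%), and EC50 came from a curve fit. Mean ± SD, n=3 independent experiments.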

UBIAD1 C147S = target: T2, UBIAD1 C147S (Homo sapiens, UniProt Q9Y5Z9); assay: Cell-based UBIAD1 functional assay; details: 1 μM vitamin K3
T2 sequence (Q9Y5Z9 2-338): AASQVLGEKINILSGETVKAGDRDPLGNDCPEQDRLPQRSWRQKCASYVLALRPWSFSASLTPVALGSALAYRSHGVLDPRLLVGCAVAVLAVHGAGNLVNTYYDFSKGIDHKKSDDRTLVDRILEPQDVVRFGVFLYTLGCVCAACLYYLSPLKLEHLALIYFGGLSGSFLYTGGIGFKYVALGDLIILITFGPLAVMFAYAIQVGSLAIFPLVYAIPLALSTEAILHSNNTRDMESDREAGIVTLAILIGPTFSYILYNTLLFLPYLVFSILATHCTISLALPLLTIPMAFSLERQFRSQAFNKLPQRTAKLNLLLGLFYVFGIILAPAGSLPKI
In short: as §1

UBIAD1 G186R = target: T3, UBIAD1 G186R (Homo sapiens, UniProt Q9Y5Z9, G186R); assay: Cell-based UBIAD1 functional assay
T3 sequence (Q9Y5Z9 1-338 G186R): T1 sequence (Q9Y5Z9 1-338 R54A) with A54R, G186R
In short: as §1

UBIAD1 D236E = target: T4, UBIAD1 D236E (Homo sapiens, UniProt Q9Y5Z9, D236E); assay: Cell-based UBIAD1 functional assay
T4 sequence (Q9Y5Z9 1-338 D236E): T1 sequence (Q9Y5Z9 1-338 R54A) with A54R, D236E
In short: as §1

UBIAD1 D240A = target: T5, UBIAD1 D240A (Homo sapiens, UniProt Q9Y5Z9, D240A); assay: Cell-based UBIAD1 functional assay
T5 sequence (Q9Y5Z9 1-338 D240A): T1 sequence (Q9Y5Z9 1-338 R54A) with A54R, D240A
In short: as §1

UBIAD1 D240N = target: T6, UBIAD1 D240N (Homo sapiens, UniProt Q9Y5Z9, D240N); assay: Cell-based UBIAD1 functional assay
T6 sequence (Q9Y5Z9 1-338 D240N): T1 sequence (Q9Y5Z9 1-338 R54A) with A54R, D240N
In short: as §1

## CC1=CC(=O)c2ccccc2C1=O [vitamin K3, menadione]
[1]
  support of VKD carboxylation of reporter protein: fails to carboxylate the reporter protein
UBIAD1 R54A
  EC50: 0.084 ± 0.0116 µM
UBIAD1 R54A; R54A, 1 μM vitamin K3
  Vitamin K-dependent carboxylation Activity ± SD: 79.8 ± 2.6%
UBIAD1 C147S
  Vitamin K-dependent carboxylation Activity ± SD: 100.5 ± 3.7%
UBIAD1 G186R; G186R vs WT
  increase of EC50 value of vitamin K3 vs wild-type: 60 fold
UBIAD1 G186R; G186R, 1 μM vitamin K3
  Vitamin K-dependent carboxylation Activity ± SD: 57.1 ± 1.1%
UBIAD1 D236E
  EC50: 0.0226 ± 0.0022 µM
UBIAD1 D236E; D236E vs D236A
  EC50 value of vitamin K3 lower than that of D236A: 4 fold
UBIAD1 D236E; D236E vs WT
  increase of EC50 value of vitamin K3 vs wild-type: 6 fold
UBIAD1 D236E; D236E, 1 μM vitamin K3
  Vitamin K-dependent carboxylation Activity ± SD: 107.1 ± 4.9%
UBIAD1 D240A
  EC50: 0.064 ± 0.0105 µM
UBIAD1 D240A; D240A, 1 μM vitamin K3
  Vitamin K-dependent carboxylation Activity ± SD: 85.6 ± 1.4%
UBIAD1 D240N
  EC50: 0.0112 ± 0.0015 µM
UBIAD1 D240N; D240N, 1 μM vitamin K3
  Vitamin K-dependent carboxylation Activity ± SD: 107.8 ± 2.5%
